Measurements collected from several papers.
Protocols differ between the studies behind these lines. In brackets after ≈: the same amount, converted by molar mass.

CC[C@H]1OC(=O)[C@H](C)[C@@H](O[C@H]2C[C@@](C)(OC)[C@@H](O)[C@H](C)O2)[C@H](C)[C@@H](O[C@@H]2O[C@H](C)C[C@H](N(C)C)[C@H]2O)[C@](C)(O)C[C@@H](C)/C(=N\OCOCCOC)[C@H](C)[C@@H](O)[C@]1(C)O  MIC90 (Streptococcus agalactiae; microbial growth; clinical isolate): 8 µg/mL (≈ 9.56 µM)
FC(F)(F)c1cc(OCc2cc(-c3ccccc3)no2)c2ccccc2n1  IC50 (DND41; cell growth or viability, MTS; 72 h): 65.2 µM
CC(=O)N1CCN(c2ccc(OCC3COC(Cn4ccnc4)(c4ccc(Cl)cc4Cl)O3)cc2)CC1 (stereo not shown)  MIC (Candida tropicalis; microbial growth, broth dilution; ATCC13803; 48 h): 8 µg/mL
O=c1cc(OCc2cc(-c3ccc(Cl)cc3Cl)no2)c2ccccc2o1  IC50 (DND41; cell growth or viability, MTS; 72 h): > 100 µM
CN[C@H](CC(C)C)C(=O)N[C@H]1C(=O)N[C@@H](CC(N)=O)C(=O)N[C@H]2C(=O)N[C@H]3C(=O)N[C@H](C(=O)N[C@H](C(=O)O)c4cc(O)cc(O)c4-c4cc3ccc4O)[C@H](O)c3ccc(c(Cl)c3)Oc3cc2cc(c3O[C@@H]2O[C@H](CO)[C@@H](O)[C@H](O)[C@H]2O[C@H]2C[C@](C)(N)[C@H](O)[C@H](C)O2)Oc2ccc(cc2Cl)[C@H]1O  MIC90 (Streptococcus agalactiae; microbial growth; clinical isolate): 0.5 µg/mL (≈ 0.345 µM)
OC(Cn1cncn1)(Cn1cncn1)c1ccc(F)cc1F  MIC (Candida tropicalis; microbial growth, broth dilution; CGMCC2; 48 h): 2 µM
CC(=O)ON=C1C=CC(=C(C#N)c2ccccc2)C=C1  MIC (Candida tropicalis; microbial growth, broth dilution; ATCC13803; 48 h): 2 µg/mL
CC(=O)NC[C@H]1CN(c2ccc(N3CCOCC3)c(F)c2)C(=O)O1  MIC90 (Streptococcus agalactiae; microbial growth; clinical isolate): 1 µg/mL (≈ 2.96 µM)
N#CC(=C1C=CC(=NOC(=O)OCc2ccccc2)C=C1)c1ccccc1  MFC (Candida tropicalis; microbial killing, broth dilution; ATCC13803; 48 h): 256 µg/mL (≈ 718 µM)
N#Cc1ccc(-c2cc(COc3cc(C(F)(F)F)nc4ccccc34)on2)cc1  IC50 (DND41; cell growth or viability, MTS; 72 h): 43.7 µM
